Results taken from ChEMBL document CHEMBL3994579, “Synthesis and antibacterial activity of novel 3-O-descladinosylazithromycin derivatives” (2017).
≈ marks a conversion by molar mass, not a printed value.

Tests used:
Type in all cases: functional
Staphylococcus aureus [1] = test: Antibacterial activity against erythromycin-susceptible Staphylococcus aureus ATCC 25923 by broth microdilution method
Outline: (§1)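 MICs were determined in vitro by broth microdilution following the NCCL-recommended method. Azithromycin and clarithromycin were run alongside as reference antibiotics on the same strain panel.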

Escherichia coli = test: Antibacterial activity against penicillin-susceptible Escherichia coli ATCC 25922 by broth microdilution method; outline: as §1
Streptococcus pyogenes [2] = test: Antibacterial activity against erythromycin-susceptible Streptococcus pyogenes clinical isolate by broth microdilution method; outline: as §1
Pseudomonas aeruginosa = test: Antibacterial activity against penicillin-susceptible Pseudomonas aeruginosa ATCC 27853 by broth microdilution method; outline: as §1
Bacillus subtilis = test: Antibacterial activity against erythromycin/penicillin-susceptible Bacillus subtilis ATCC 9372 by broth microdilution method; outline: as §1
[3] = test system: Staphylococcus epidermidis; test: Antibacterial activity against penicillin-resistant Staphylococcus epidermidis clinical isolate by broth microdilution method
Outline: (§2)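 Broth microdilution per NCCL recommendation, read as minimal inhibitory concentration, run alongside azithromycin and clarithromycin references. Strains: S. pneumoniae B1 (erythromycin-resistant, ermB), A22072 (erythromycin-resistant, mefA), AB11 (erythromycin-resistant, erm and mef); S. aureus ATCC29213 ([…]); S. epidermidis clinical isolate (penicillin-resistant, not characterized).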

Staphylococcus aureus [4] = test: Antibacterial activity against […] Staphylococcus aureus ATCC 29213 by broth microdilution method; outline: as §2
Streptococcus pneumoniae [5] = test: Antibacterial activity against erythromycin-resistant Streptococcus pneumoniae B1 expressing ermB gene by broth microdilution method; outline: as §2
Streptococcus pneumoniae [6] = test: Antibacterial activity against erythromycin-resistant Streptococcus pneumoniae A22072 expressing mefA gene by broth microdilution method; outline: as §2
Streptococcus pneumoniae [7] = test: Antibacterial activity against erythromycin-resistant Streptococcus pneumoniae AB11 expressing ermB/mefA genes by broth microdilution method; outline: as §2
Streptococcus pyogenes [8] = test: Antibacterial activity against erythromycin-resistant Streptococcus pyogenes R1 clinical isolate by broth microdilution method

Structure (SMILES)	MIC (Staphylococcus aureus [1]) [µg/mL]	MIC (Escherichia coli) [µg/mL]	MIC (Streptococcus pyogenes [2]) [µg/mL]	MIC (Pseudomonas aeruginosa) [µg/mL]	MIC (Bacillus subtilis) [µg/mL]	MIC [3] [µg/mL]	MIC (Staphylococcus aureus [4]) [µg/mL]	MIC (Streptococcus pneumoniae [5]) [µg/mL]	MIC (Streptococcus pneumoniae [6]) [µg/mL]	MIC (Streptococcus pneumoniae [7]) [µg/mL]	MIC (Streptococcus pyogenes [8]) [µg/mL]
CC[C@H]1OC(=O)[C@H](C)[C@@H](O)[C@H](C)[C@@H](O[C@@H]2O[C@H](C)C[C@H](N(C)C)[C@H]2OC(=O)Nc2cccc(Cl)c2)[C@](C)(O)C[C@@H](C)CN(C)[C@H](C)[C@H]2OC(=O)O[C@@]21C	16 (≈ 20.8 µM)	32 (≈ 41.5 µM)	1 (≈ 1.3 µM)	64 (≈ 83.1 µM)	8 (≈ 10.4 µM)	32 (≈ 41.5 µM)	128 (≈ 166 µM)	64 (≈ 83.1 µM)	8 (≈ 10.4 µM)	32 (≈ 41.5 µM)	64 (≈ 83.1 µM)
CC[C@H]1OC(=O)[C@H](C)[C@@H](O)[C@H](C)[C@@H](O[C@@H]2O[C@H](C)C[C@H](N(C)C)[C@H]2OC(=O)Nc2ccccc2C)[C@](C)(O)C[C@@H](C)CN(C)[C@H](C)[C@H]2OC(=O)O[C@@]21C	4 (≈ 5.33 µM)	64 (≈ 85.3 µM)	0.5 (≈ 0.667 µM)	64 (≈ 85.3 µM)	4 (≈ 5.33 µM)	16 (≈ 21.3 µM)	32 (≈ 42.7 µM)	64 (≈ 85.3 µM)	2 (≈ 2.67 µM)	4 (≈ 5.33 µM)	64 (≈ 85.3 µM)
CC[C@H]1OC(=O)[C@H](C)[C@@H](OC(=O)n2ccnc2)[C@H](C)[C@@H](O[C@@H]2O[C@H](C)C[C@H](N(C)C)[C@H]2OC(C)=O)[C@](C)(O)C[C@@H](C)CN(C)[C@H](C)[C@H]2OC(=O)O[C@@]21C	128 (≈ 170 µM)	32 (≈ 42.5 µM)	8 (≈ 10.6 µM)	128 (≈ 170 µM)	128 (≈ 170 µM)	128 (≈ 170 µM)	128 (≈ 170 µM)	256 (≈ 340 µM)	16 (≈ 21.3 µM)	256 (≈ 340 µM)	56 (≈ 74.4 µM)
CC[C@H]1OC(=O)[C@H](C)[C@@H](OC(=O)Nc2cccc(C)c2)[C@H](C)[C@@H](O[C@@H]2O[C@H](C)C[C@H](N(C)C)[C@H]2O)[C@](C)(O)C[C@@H](C)CN(C)[C@H](C)[C@H]2OC(=O)O[C@@]21C	2 (≈ 2.67 µM)	64 (≈ 85.3 µM)	1 (≈ 1.33 µM)	64 (≈ 85.3 µM)	8 (≈ 10.7 µM)	4 (≈ 5.33 µM)	64 (≈ 85.3 µM)	64 (≈ 85.3 µM)	8 (≈ 10.7 µM)	16 (≈ 21.3 µM)	32 (≈ 42.7 µM)
CC[C@H]1OC(=O)[C@H](C)[C@@H](OC(=O)NCc2ccccc2)[C@H](C)[C@@H](O[C@@H]2O[C@H](C)C[C@H](N(C)C)[C@H]2OC(C)=O)[C@](C)(O)C[C@@H](C)CN(C)[C@H](C)[C@H]2OC(=O)O[C@@]21C	64 (≈ 80.8 µM)	128 (≈ 162 µM)	8 (≈ 10.1 µM)	128 (≈ 162 µM)	64 (≈ 80.8 µM)	64 (≈ 80.8 µM)	64 (≈ 80.8 µM)	128 (≈ 162 µM)	32 (≈ 40.4 µM)	64 (≈ 80.8 µM)	128 (≈ 162 µM)
CC[C@H]1OC(=O)[C@H](C)[C@@H](OC(=O)Nc2cccc(OC)c2)[C@H](C)[C@@H](O[C@@H]2O[C@H](C)C[C@H](N(C)C)[C@H]2OC(C)=O)[C@](C)(O)C[C@@H](C)CN(C)[C@H](C)[C@H]2OC(=O)O[C@@]21C	32 (≈ 39.6 µM)	64 (≈ 79.2 µM)	2 (≈ 2.48 µM)	64 (≈ 79.2 µM)	16 (≈ 19.8 µM)	32 (≈ 39.6 µM)	64 (≈ 79.2 µM)	128 (≈ 158 µM)	16 (≈ 19.8 µM)	32 (≈ 39.6 µM)	128 (≈ 158 µM)
CC[C@H]1OC(=O)[C@H](C)[C@@H](O)[C@H](C)[C@@H](O[C@@H]2O[C@H](C)C[C@H](N(C)C)[C@H]2OC(=O)Nc2ccc(F)cc2)[C@](C)(O)C[C@@H](C)CN(C)[C@H](C)[C@H]2OC(=O)O[C@@]21C	16 (≈ 21.2 µM)	128 (≈ 170 µM)	1 (≈ 1.33 µM)	128 (≈ 170 µM)	64 (≈ 84.9 µM)	64 (≈ 84.9 µM)	128 (≈ 170 µM)	64 (≈ 84.9 µM)	4 (≈ 5.31 µM)	8 (≈ 10.6 µM)	64 (≈ 84.9 µM)
CC[C@H]1OC(=O)[C@H](C)[C@@H](OC(=O)Nc2ccccc2C)[C@H](C)[C@@H](O[C@@H]2O[C@H](C)C[C@H](N(C)C)[C@H]2OC(C)=O)[C@](C)(O)C[C@@H](C)CN(C)[C@H](C)[C@H]2OC(=O)O[C@@]21C	16 (≈ 20.2 µM)	64 (≈ 80.8 µM)	1 (≈ 1.26 µM)	64 (≈ 80.8 µM)	8 (≈ 10.1 µM)	128 (≈ 162 µM)	64 (≈ 80.8 µM)	256 (≈ 323 µM)	8 (≈ 10.1 µM)	16 (≈ 20.2 µM)	256 (≈ 323 µM)
CC[C@H]1OC(=O)[C@H](C)[C@@H](O)[C@H](C)[C@@H](O[C@@H]2O[C@H](C)C[C@H](N(C)C)[C@H]2OC(=O)Nc2cccc(C)c2)[C@](C)(O)C[C@@H](C)CN(C)[C@H](C)[C@H]2OC(=O)O[C@@]21C	32 (≈ 42.7 µM)	64 (≈ 85.3 µM)	1 (≈ 1.33 µM)	128 (≈ 171 µM)	32 (≈ 42.7 µM)	32 (≈ 42.7 µM)	128 (≈ 171 µM)	128 (≈ 171 µM)	128 (≈ 171 µM)	64 (≈ 85.3 µM)	64 (≈ 85.3 µM)
